The target of data set [1] is T1, Cathepsin D (Bos taurus) (UniProt P80209).
T1 sequence (whole entry): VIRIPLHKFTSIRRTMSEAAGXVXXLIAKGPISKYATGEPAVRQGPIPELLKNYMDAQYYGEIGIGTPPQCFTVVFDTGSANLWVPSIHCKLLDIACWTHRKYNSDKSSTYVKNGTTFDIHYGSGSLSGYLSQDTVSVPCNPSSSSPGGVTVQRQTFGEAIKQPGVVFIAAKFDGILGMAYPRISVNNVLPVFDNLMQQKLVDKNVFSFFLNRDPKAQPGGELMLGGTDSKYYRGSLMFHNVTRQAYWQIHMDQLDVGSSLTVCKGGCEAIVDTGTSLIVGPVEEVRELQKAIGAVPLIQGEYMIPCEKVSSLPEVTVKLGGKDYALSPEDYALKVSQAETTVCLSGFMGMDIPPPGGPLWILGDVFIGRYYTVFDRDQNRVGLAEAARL
Nature of the data set: (§1) Inhibitory activity against bovine cathepsin D was determined. The conditions noted are these: concentration not given here. The essentials:
(§2)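 Bovine cathepsin D activity assayed in duplicate as hydrolysis of bovine hemoglobin (2× crystallized) at pH 3.2, 37 °C. Net absorbance at 280 nm read in acid-precipitated supernatants of inhibited vs uninhibited controls. IC50 from six inhibitor concentrations by nonlinear regression.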

Data set [2] can be described thus: solubility in phosphate buffer at pH 7.4. It is filed as physicochemical.
Data set [3] is described as follows: Partition coefficient (logD7.4). As to conditions: octanol/water.
Data set [4] deals with T2, Renin (Homo sapiens, UniProt P00797).
T2 sequence (P00797 whole entry): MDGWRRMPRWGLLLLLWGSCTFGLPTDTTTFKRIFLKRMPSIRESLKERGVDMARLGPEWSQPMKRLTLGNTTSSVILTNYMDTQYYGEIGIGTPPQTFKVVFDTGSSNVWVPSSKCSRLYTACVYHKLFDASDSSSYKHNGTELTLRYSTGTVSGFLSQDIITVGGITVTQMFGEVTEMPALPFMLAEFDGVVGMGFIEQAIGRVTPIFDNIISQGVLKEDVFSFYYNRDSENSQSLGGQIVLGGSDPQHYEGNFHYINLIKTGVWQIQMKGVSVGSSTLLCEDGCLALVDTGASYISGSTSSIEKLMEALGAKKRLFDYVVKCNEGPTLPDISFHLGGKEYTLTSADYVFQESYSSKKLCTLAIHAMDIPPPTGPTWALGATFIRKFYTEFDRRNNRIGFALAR
Description: Inhibitory activity against monkey plasma renin. Type of data set: cell-free, Cercopithecidae. The conditions noted are these: target entry is the homologue from another species. Put shortly:
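Plasma from salt-depleted, furosemide-treated monkeys (native renin and angiotensinogen) incubated with maleate buffer (pH 6.0), PMSF and inhibitor in DMSO for 60 min at 37 °C. Plasma renin activity was 3–8 ng AI/mL per h. Percent inhibition was taken vs DMSO vehicle tubes, and IC50 from six concentrations by nonlinear regression.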

In data set [5] the target is T2, Renin. Nature of the data set: Inhibitory activity against human plasma renin. It is filed as cell-free.
Data set [6] deals with T3, Cathepsin D (Bos taurus, UniProt P80209).
T3 sequence (P80209 whole entry): T1 sequence (whole entry)
Described as §1. Put shortly:
as §2

The target of data set [7] is T4, Renin (Homo sapiens) (UniProt P00797).
T4 sequence (whole entry): T2 sequence (P00797 whole entry)
Nature of the data set: Inhibitory activity against monkey plasma renin was determined at 10e-5 M concentration. It is filed as cell-free. As to conditions: Cercopithecidae, target entry is the homologue from another species. The essentials:
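Angiotensin I generated from monkey plasma (native renin and angiotensinogen) with maleate buffer pH 6.0, PMSF and inhibitor in DMSO, 60 min at 37 °C. Percent inhibition estimated against DMSO vehicle control tubes. Plasma renin activity 3–8 ng AI/mL per h.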

Data set [8] has as its target T2, Renin. Description: Inhibitory activity against human plasma renin; G means not measured. It is filed as cell-free.
The target in data set [9] is T3, Cathepsin D. Description: Inhibitory activity against bovine Cathepsin D was determined. The essentials: as §2

Bounds are passed on as bounds.

For orientation: inhibition means the share of the control response that was lost under treatment. Consider `NCCC1CN(C(=O)C[C@H](O)C(CC2CCCCC2)NC(=O)C(CC#CC/N=C(/N)N[N+](=O)[O-])NC(=O)C(Cc2cccc3ccccc23)Cc2cccc3ccccc23)CCO1` (stereo not given in full), for which the inhibition in [1] worked out at 0.7%.

In general, solubility refers to the concentration that dissolves in the medium under given conditions. As a reminder, the logD is the decadic logarithm of the distribution of all forms, ionised or not, between an organic phase and buffer at a given pH. The IC50 is the midpoint of a concentration-inhibition curve. Consider `C/N=C(\S)NCCCCC(NC(=O)C(Cc1cccc2ccccc12)Cc1cccc2ccccc12)C(=O)NC(CC(C)C)[C@@H](O)CC(=O)NC(CC(C)C)C(=O)NCc1ccccc1` (stereo not given in full), for which the solubility in [2] was < 10 µg/mL. The compound further came in with a logD in [3] (pH 7.4, logD) of 6.7. For the same compound, the figures for the IC50 in data set [4] and in data set [5] were 99 nM and 60 nM, respectively.

In data set [3] (pH 7.4), `CCC(C)CNC(=O)C[C@H](O)C(CC(C)C)NC(=O)C(CCCCC/N=C(\N)N[N+](=O)[O-])NC(=O)C(Cc1cccc2ccccc12)Cc1cccc2ccccc12` (stereo not given in full) had a logD of 5.1. In addition, the IC50 was 1470 nM in data set [6], 20 nM in [4] and 26 nM in data set [5].

For `CCC(C)CNC(=O)C[C@H](O)C(CC(C)C)NC(=O)C(CCCCNP(=O)(Oc1ccccc1)Oc1ccccc1)NC(=O)C(Cc1cccc2ccccc12)Cc1cccc2ccccc12` (stereo not given in full), the logD in data set [3] (pH 7.4) came out at 7.88. This compound also had a 50% inhibitory concentration (IC50) in data set [5] of 740 nM. The same compound returned an inhibition in data set [7] of 48%.

Consider `CCC(C)CNC(=O)C[C@H](O)C(CC(C)C)NC(=O)C(CCCCNC(=O)NC)NC(=O)C(Cc1cccc2ccccc12)Cc1cccc2ccccc12` (stereo not given in full), for which the log distribution coefficient (logD) in data set [3] (pH 7.4, logD) is 5.63. Also, the IC50 in [4] was found to be 44 nM; in [5], 29 nM.

In data set [3] (pH 7.4, logD), `CCC(C)CNC(=O)C[C@H](O)C(CC(C)C)NC(=O)C(CC#CCNC(C)=O)NC(=O)C(Cc1cccc2ccccc12)Cc1cccc2ccccc12` (stereo in doubt; 55a) registered a logD of 5.32. Further, the values for the IC50 in data set [6], in data set [4] and in data set [8] were 78 nM, 4.6 nM and 2 nM, respectively.

Regarding `CCC(C)CNC(=O)C[C@H](O)C(CC(C)C)NC(=O)C(CCCC/N=C(/S)NC)NC(=O)C(Cc1cccc2ccccc12)Cc1cccc2ccccc12` (stereo not given in full), the solubility in data set [2] was < 10 µg/mL. Further, the logD in data set [3] (pH 7.4, logD) was 5.71. The half-maximal inhibitory concentration (IC50) turned out to be 781 nM in data set [9], 23 nM in [4] and 13 nM in [5].

The compound `CCC(C)CNC(=O)C[C@H](O)C(CC(C)C)NC(=O)C(CC#CCNC(=O)OCc1ccccc1)NC(=O)C(Cc1cccc2ccccc12)Cc1cccc2ccccc12` (stereo not given in full) registered a pH-dependent lipophilicity (logD) in [3] (pH 7.4, logD) of 7.37. Besides, the concentration for half-maximal inhibition (IC50) in data set [4] worked out at 248 nM; in data set [5], 150 nM.

`CC(=O)NCC#CCC(NC(=O)C(Cc1cccc2ccccc12)Cc1cccc2ccccc12)C(=O)NC(CC1CCCCC1)[C@@H](O)CC(=O)N1CCOC(CCN)C1` (stereo not given in full) came in with an inhibition in [1] of 0.3%. In addition, 9 nM corresponded to half-maximal inhibition in [4] (IC50).

`CCC(C)CNC(=O)C[C@H](O)C(CC(C)C)NC(=O)C(CCCCCCN=C(S)NC)NC(=O)C(Cc1cccc2ccccc12)Cc1cccc2ccccc12` (stereo not given in full) showed a pH-dependent lipophilicity (logD) in [3] (pH 7.4, logD) of 5.64. Further, the figures for the half-maximal inhibitory concentration (IC50) in data set [4] and in [5] were 44 nM and 48 nM, respectively.

In data set [3] (pH 7.4, logD), `CCC(C)CNC(=O)C[C@H](O)C(CC(C)C)NC(=O)C(CCCCNS(=O)(=O)c1ccc(C)cc1)NC(=O)C(Cc1cccc2ccccc12)Cc1cccc2ccccc12` (stereo not given in full) displayed a logD of 6.7. The compound further displayed a half-maximal inhibitory concentration (IC50) in data set [5] of 3000 nM. In data set [7], this compound showed an inhibition of 48%.

Turning to `CCC(C)CNC(=O)C[C@H](O)C(CC1CCCCC1)NC(=O)C(CCCC/N=C(/S)NC)NC(=O)C(Cc1cccc2ccccc12)Cc1cccc2ccccc12` (stereo not given in full), in data set [3] (pH 7.4, logD), the log distribution coefficient (logD) was determined as 6.63. Moreover, the concentration for half-maximal inhibition (IC50) in data set [6] worked out at 3200 nM; in data set [4], 47 nM.

`CCC(C)CNC(=O)C[C@H](O)C(CC(C)C)NC(=O)C(CCNC(C)=O)NC(=O)C(Cc1cccc2ccccc12)Cc1cccc2ccccc12` (stereo not given in full) displayed a logD in data set [3] (pH 7.4, logD) of 4.4. The figures for the half-inhibitory concentration (IC50) in data set [4] and in data set [5] were 4150 nM and > 10000 nM, respectively.

Take `CCC(C)CNC(=O)C[C@H](O)C(CC(C)C)NC(=O)C(CCCCN)NC(=O)C(Cc1cccc2ccccc12)Cc1cccc2ccccc12` (stereo not given in full): the logD in data set [3] (pH 7.4, logD) is 5.25. Also, the IC50 in data set [4] came to 3490 nM; in data set [5], 2580 nM.

For `NCCC1CN(C(=O)C[C@H](O)C(CC2CCCCC2)NC(=O)C(Cc2c[nH]cn2)NC(=O)C(Cc2ccccc2)NS(=O)(=O)N2CCOCC2)CCO1` (stereo not given in full), the logD in [3] (pH 7.4, logD) stood at 2.25. For the same compound, the half-maximal inhibitory concentration (IC50) in data set [4] was 5 nM; in [5], 5.4 nM.

In the case of `CC(C)CC(NC(=O)C(CCCC/N=C(/N)N[N+](=O)[O-])NC(=O)C(Cc1cccc2ccccc12)Cc1cccc2ccccc12)[C@@H](O)CC(=O)N1CCOC(CCN)C1` (stereo not given in full), in data set [3] (pH 7.4), the pH-dependent lipophilicity (logD) was 4.09. Besides, the 50% inhibitory concentration (IC50) in [4] is 40 nM; in data set [5] it was 45 nM.

For the origin of these results see ChEMBL document CHEMBL1125654, “New inhibitors of human renin that contain novel replacements at the P2 site” (J Med Chem, 1991).
